{"source": "ChEMBL document CHEMBL4364267", "about": "“Hydrogen sulfide donating ent-kaurane and spirolactone-type 6,7-seco-ent-kaurane derivatives: Design, synthesis and antiproliferative properties” (Eur J Med Chem, 2019)", "key": {"[1]": {"system": "Bel-7402", "experiment": "Induction of apoptosis in human Bel7402 cells assessed as late apoptotic cells at 1.80 uM after 48 hrs by Annexin V-FITC/propidium iodide staining based flow cytometry (reference value: 0.68%)", "assay_type": "functional", "outline": "(§1)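 Bel-7402 cells in 6-well plates treated with 0, 0.45, 0.90 or 1.80 μM, washed twice with PBS and resuspended in annexin V binding buffer. Stained with annexin V-FITC and PI for 15 min at room temperature in the dark, then analysed by flow cytometry. Methods state 24 h exposure; the figure legend states 48 h.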"}, "[2]": {"experiment": "Selectivity index, ratio of IC50 for human L02 cells to IC50 for human Bel7402 cells after 72 hrs by MTT assay", "assay_type": "toxicity", "settings": "L02 cells versus Bel7402 cells, read-out: Ratio IC50"}, "[3]": {"system": "Bel-7402", "experiment": "Induction of mitochondrial membrane potential loss in human Bel7402 cells assessed as cell population with mitochondrial membrane potential collapse at 0.45 uM after 48 hrs by JC1 staining-based flow cytometry analysis (reference value: 1.28%)", "assay_type": "functional", "outline": "(§2)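 Bel-7402 cells in 6-well plates exposed for 48 h to 0, 0.45, 0.90 or 1.80 μM, DMSO as vehicle. Washed with PBS and stained with JC-1 at room temperature in the dark. Cells with collapsed membrane potential counted by flow cytometry.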"}, "[4]": {"system": "Bel-7402", "experiment": "Induction of mitochondrial membrane potential loss in human Bel7402 cells assessed as cell population with mitochondrial membrane potential collapse at 1.80 uM after 48 hrs by JC1 staining-based flow cytometry analysis (reference value: 1.28%)", "assay_type": "functional", "outline": "as §2"}, "[5]": {"system": "Bel-7402", "experiment": "Induction of apoptosis in human Bel7402 cells assessed as necrotic cells at 0.90 uM after 48 hrs by Annexin V-FITC/propidium iodide staining based flow cytometry (reference value: 0.01%)", "assay_type": "functional", "outline": "as §1"}, "[6]": {"system": "Bel-7402", "experiment": "Cell cycle arrest in human Bel7402 cells assessed as accumulation of cells at S phase at 1.80 uM after 48 hrs by propidium iodide/RNase staining based flow cytometric analysis (reference value: 39.09%)", "assay_type": "functional"}, "[7]": {"system": "Bel-7402", "experiment": "Induction of mitochondrial membrane potential loss in human Bel7402 cells assessed as cell population with intact mitochondrial membrane potential at 0.90 uM after 48 hrs by JC1 staining-based flow cytometry analysis (reference value: 98.67%)", "assay_type": "functional", "outline": "as §2"}, "[8]": {"system": "Bel-7402", "experiment": "Induction of apoptosis in human Bel7402 cells assessed as early apoptotic cells at 0.90 uM after 48 hrs by Annexin V-FITC/propidium iodide staining based flow cytometry (reference value: 2.09%)", "assay_type": "functional", "outline": "as §1"}, "[9]": {"system": "Bel-7402", "experiment": "Induction of apoptosis in human Bel7402 cells assessed as increase in cleaved caspase-3 expression at 0.90 to 1.80 uM after 48 hrs by Western blot analysis", "assay_type": "functional, cell-based"}, "[10]": {"system": "Bel-7402", "experiment": "Induction of apoptosis in human Bel7402 cells assessed as reduction in Bcl-2 expression at 0.90 to 1.80 uM after 48 hrs by Western blot analysis", "assay_type": "functional, cell-based"}, "[11]": {"system": "PBMC", "experiment": "Cytotoxicity against human PBMC assessed as reduction in cell viability after 72 hrs by MTT assay", "assay_type": "cell-based", "outline": "(§3)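 MTT assay over 72 h, compounds at 64, 16, 4, 1, 0.25, 0.0625 and 0.015625 μM. MTT solution (5 mg/mL) and DMSO added afterwards, 10 min at room temperature, absorbance read at 490 nm. IC50 calculated as the mean ± SD of three independent experiments.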"}, "[12]": {"system": "Bel-7402", "experiment": "Cell cycle arrest in human Bel7402 cells assessed as accumulation of cells at G1 phase after 48 hrs by propidium iodide/RNase staining based flow cytometric analysis", "assay_type": "functional"}, "[13]": {"system": "K562", "experiment": "Antiproliferative activity against human K562 cells assessed as reduction in cell viability after 72 hrs by MTT assay", "assay_type": "functional, cell-based", "settings": "K562, 72 h", "outline": "as §3"}, "[14]": {"system": "Bel-7402", "experiment": "Cell cycle arrest in human Bel7402 cells assessed as accumulation of cells at G2 phase at 0.45 uM after 48 hrs by propidium iodide/RNase staining based flow cytometric analysis (reference value: 29.97%)", "assay_type": "functional"}, "[15]": {"system": "Bel-7402", "experiment": "Induction of mitochondrial membrane potential loss in human Bel7402 cells assessed as cell population with intact mitochondrial membrane potential at 0.45 uM after 48 hrs by JC1 staining-based flow cytometry analysis (reference value: 98.67%)", "assay_type": "functional", "outline": "as §2"}, "[16]": {"system": "Bel-7402", "experiment": "Cell cycle arrest in human Bel7402 cells assessed as accumulation of cells at S phase at 0.45 uM after 48 hrs by propidium iodide/RNase staining based flow cytometric analysis (reference value: 39.09%)", "assay_type": "functional"}, "[17]": {"system": "Bel-7402", "experiment": "Induction of apoptosis in human Bel7402 cells assessed as viable cells at 0.45 uM after 48 hrs by Annexin V-FITC/propidium iodide staining based flow cytometry (reference value: 97.22%)", "assay_type": "functional", "settings": "Bel-7402, 48 h, read-out: Activity", "outline": "as §1"}, "[18]": {"experiment": "Selectivity index, ratio of IC50 for human PBMC to IC50 for human Bel7402 cells after 72 hrs by MTT assay", "assay_type": "toxicity", "settings": "PBMC versus Bel7402 cells, read-out: Ratio IC50"}, "[19]": {"system": "Bel-7402", "experiment": "Cell cycle arrest in human Bel7402 cells assessed as accumulation of cells at G2 phase at 1.80 uM after 48 hrs by propidium iodide/RNase staining based flow cytometric analysis (reference value: 29.97%)", "assay_type": "functional"}, "[20]": {"system": "Bel-7402", "experiment": "Induction of apoptosis in human Bel7402 cells after 48 hrs by Annexin V-FITC/propidium iodide staining based assay", "assay_type": "functional, cell-based", "outline": "as §1"}, "[21]": {"system": "Bel-7402", "experiment": "Induction of apoptosis in human Bel7402 cells assessed as late apoptotic cells at 0.90 uM after 48 hrs by Annexin V-FITC/propidium iodide staining based flow cytometry (reference value: 0.68%)", "assay_type": "functional", "outline": "as §1"}, "[22]": {"system": "Bel-7402", "experiment": "Antiproliferative activity against human Bel7402 cells assessed as reduction in cell viability after 72 hrs by MTT assay", "assay_type": "functional, cell-based", "settings": "Bel-7402, 72 h", "outline": "as §3"}, "[23]": {"system": "Bel-7402", "experiment": "Induction of apoptosis in human Bel7402 cells assessed as reduction in Bcl-xl expression at 0.90 to 1.80 uM after 48 hrs by Western blot analysis", "assay_type": "functional, cell-based"}, "[24]": {"system": "Bel-7402", "experiment": "Induction of mitochondrial membrane potential loss in human Bel7402 cells assessed as cell population with mitochondrial membrane potential collapse at 0.90 uM after 48 hrs by JC1 staining-based flow cytometry analysis (reference value: 1.28%)", "assay_type": "functional", "outline": "as §2"}, "[25]": {"system": "Bel-7402", "experiment": "Induction of apoptosis in human Bel7402 cells assessed as increase in Bax expression at 0.90 to 1.80 uM after 48 hrs by Western blot analysis", "assay_type": "functional, cell-based"}, "[26]": {"system": "Bel-7402", "experiment": "Induction of apoptosis in human Bel7402 cells assessed as necrotic cells at 1.80 uM after 48 hrs by Annexin V-FITC/propidium iodide staining based flow cytometry (reference value: 0.01%)", "assay_type": "functional", "outline": "as §1"}, "[27]": {"system": "A549", "experiment": "Antiproliferative activity against human A549 cells assessed as reduction in cell viability after 72 hrs by MTT assay", "assay_type": "functional, cell-based", "settings": "A549, 72 h", "outline": "as §3"}, "[28]": {"system": "Bel-7402", "experiment": "Cell cycle arrest in human Bel7402 cells assessed as accumulation of cells at G2 phase at 0.90 uM after 48 hrs by propidium iodide/RNase staining based flow cytometric analysis (reference value: 29.97%)", "assay_type": "functional"}}, "note": "Active and inactive are the calls of the source. No cut-off for these calls is given here."}
{"smiles": "C=C1C(=O)[C@@]23C(=O)OC[C@]4(C(=O)CCC(C)(C)[C@H]4C=O)[C@@H]2CC[C@@H]1[C@H]3OC(=O)CCCC(=O)Oc1ccc(-c2cc(=S)ss2)cc1", "values": [{"measurement": "Activity", "setting": "[1]", "value": 36.64, "unit": "%"}, {"measurement": "selectivity ratio at 72 h", "setting": "[2]", "value": 24}, {"measurement": "Activity", "setting": "[3]", "value": 18.48, "unit": "%"}, {"measurement": "Activity", "setting": "[4]", "value": 58.59, "unit": "%"}, {"measurement": "Activity", "setting": "[5]", "value": 0.06, "unit": "%"}, {"measurement": "Activity", "setting": "[6]", "value": 34.52, "unit": "%"}, {"measurement": "Activity", "setting": "[7]", "value": 69.04, "unit": "%"}, {"measurement": "Activity", "setting": "[8]", "value": 15.17, "unit": "%"}, {"measurement": "Activity", "setting": "[9]", "value": "Active"}, {"measurement": "Activity", "setting": "[10]", "value": "Active"}, {"measurement": "IC50", "setting": "[11]", "value": 19.9, "unit": "µM"}, {"measurement": "Activity", "setting": "[12]", "value": "Dose-dependent effect"}, {"measurement": "IC50", "setting": "[13]", "value": 1.01, "unit": "µM"}, {"measurement": "Activity", "setting": "[14]", "value": 22.21, "unit": "%"}, {"measurement": "Activity", "setting": "[15]", "value": 81.5, "unit": "%"}, {"measurement": "Activity", "setting": "[16]", "value": 40.42, "unit": "%"}, {"measurement": "viability at 0.45 µM", "setting": "[17]", "value": 82.2, "unit": "%"}, {"measurement": "selectivity ratio at 72 h", "setting": "[18]", "value": 24}, {"measurement": "Activity", "setting": "[19]", "value": 15.91, "unit": "%"}, {"measurement": "Activity", "setting": "[20]", "value": "Dose-dependent effect"}, {"measurement": "Activity", "setting": "[21]", "value": 12.3, "unit": "%"}, {"measurement": "IC50", "setting": "[22]", "value": 0.88, "unit": "µM"}, {"measurement": "Activity", "setting": "[23]", "value": "Active"}, {"measurement": "Activity", "setting": "[24]", "value": 30.96, "unit": "%"}, {"measurement": "Activity", "setting": "[25]", "value": "Active"}, {"measurement": "Activity", "setting": "[26]", "value": 1.05, "unit": "%"}, {"measurement": "IC50", "setting": "[27]", "value": 5.21, "unit": "µM"}, {"measurement": "Activity", "setting": "[28]", "value": 19.81, "unit": "%"}]}
